Measured values published in paper PMC2659781 (Drug metabolism and disposition: the biological fate of …, 2008).
Converted amounts (≈) assume the structure as drawn. “Also recorded” adds a separate entry of the source.

How the values were obtained:
[1] = system: 20-HETE formation in rat brain cortical microsomes; assay: Inhibition of 20-HETE formation in rat brain cortical microsomes; type: biochemical; conditions: for 20-HETE formation rate, % of control incubation: HET0016 48.5 nM, 100 μM arachidonic acid
[2] = 1 hour after intraperitoneal 10 mg/kg dose in lecithin; ref Poloyac et al., 2006; cited from earlier work
[3] = ref Nakamura et al., 2003, cited from earlier work
[4] = Aqueous solubility of HET0016 in ddH2O and 15% HPβCD; type: physicochemical
[5] = system: brain cortical 20-HETE tissue concentrations; assay: Brain cortical 20-HETE tissue concentration after iv HET0016; type: in vivo, rat
[6] = system: 20-HETE formation in brain cortical microsomes; assay: Ex vivo 20-HETE formation in brain cortical microsomes from treated rats; design: species or system rat; conditions: 1 mg/kg iv, one hour after dosing, incubated in the absence of inhibitor
Outline: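 Rats got 1 mg/kg test compound iv or vehicle (n = 6 per group); cortex was taken 1 h post-dose. Microsomes were made by differential centrifugation in pH 7.4 tris/KCl/DTT/EDTA/20% glycerol buffer with PMSF and BHT. 325μg protein was incubated without added inhibitor in 0.12 M potassium phosphate/5mM MgCl2 with 100μM arachidonic acid. NADPH 1mM was added at start and at 30 min; 37°C, 60 min. 20-HETE d6 internal standard, diethyl ether extraction, MS.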

CCCCc1ccc(N=CNO)c(C)c1 [HET0016, N-Hydroxy-N′-(4-n-butyl-2-methylphenyl)formamidine]
reduction in 20-HETE formation rate ([1]; HET0016 30 nM): ~ 70%
20-HETE formation rate, % of control incubation ([1]; with 10 minute pre-incubation): 4.92 ± 0.19%
20-HETE formation rate, % of control incubation ([1]; without pre-incubation): 4.89 ± 0.46%
concentrations of HET0016 required for 20-HETE inhibition in the rat brain ([1]; in vitro): 30 to 90 nM
need for metabolic activation to inhibit 20-HETE formation ([1]; pre-incubation versus no pre-incubation): does not require metabolic activation
mechanism of inhibition of 20-HETE formation ([1]; rat brain cortical microsomes, 24 nM HET0016, arachidonic acid up to 120 μM): non-competitive inhibitor; also recorded: non-competitive inhibition
brain concentration as % of plasma concentration [2]: less than 10%
stability ([3]; acidic pH): instability
aqueous solubility ([3]; neutral pH): poor aqueous solubility
solubility at 48 h ([4]; 15% HPβCD): 453 ± 63.3 µg/mL (≈ 2190 µM)
solubility at 48 h ([4]; distilled, deionized water): 34.2 ± 31.2 µg/mL (≈ 166 µM)
time 20-HETE tissue concentrations remained significantly reduced ([5]; 1 mg/kg iv): 60 min
time of return of 20-HETE to control levels ([5]; 1 mg/kg iv): ≤ 24 h
time to reduction of brain 20-HETE after administration ([5]; 1 mg/kg iv): ≤ 5 min
20-HETE concentration recovery (of control) ([5]; 1 mg/kg iv, 180 minutes): 70%
20-HETE concentrations in brain tissue of treated animals (chromatograms) ([5]; data not shown): near or below the limits of detection
rat brain 20-HETE concentration after dosing ([5]; single iv dose 1 mg/kg, HPβCD formulation, from 289 pmol/g): 91 pmol/g
ex vivo 20-HETE formation in microsomes of treated animals [6]: persistent inhibition
